From ChEMBL document CHEMBL1134313, “Synthesis and biological evaluation of myoseverin derivatives: microtubule assembly inhibitors” (J Med Chem, 2001) come the findings set out here.

In data set [1] the test system is U-937. The data set is described as follows: Growth inhibition of human U937 cells. The data set is classed as functional. An outline of the steps:
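Proliferating U937 human leukemic cells were exposed to the compounds. Potency is reported as GI50, the concentration giving 50% growth inhibition. Toxicity was checked separately at up to 100 µM, as LC50.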

For another data set, the target named is Tubulin (Bos taurus, UniProt Q6B856+Q862L2+Q862F3). The data set is described as follows: Inhibition of tubulin polymerization using bovine brain tubulin. The data set is classed as functional.
In data set [2] the test system is U-937. In words: Toxicity towards human U937 cells. The data set is classed as cell-based.

Structures are written as SMILES.

For `COc1ccc(CNc2nc(NCc3ccc(OC)cc3)c3ncn(C4CCC(O)CC4)c3n2)cc1` (stereo unspecified), in the data set with U-937 [1], the GI50 came out at 2 µM. Further, on Tubulin, the concentration for half-maximal inhibition (IC50) was determined as 3 µM.

In the data set with U-937 [1], `COc1ccc(CNc2nc(NCc3ccc(OC)cc3)c3ncn(C)c3n2)cc1` returned a GI50 of 12 µM. Moreover, on Tubulin, the 50% inhibitory concentration (IC50) was determined as 25 µM.

Consider `COc1ccc(CNc2nc(NCc3ccc(OC)cc3)c3ncn(C4CCOC4)c3n2)cc1` (stereo unspecified), for which the GI50 with U-937 [1] amounted to 4 µM. The 50% inhibitory concentration (IC50) against Tubulin was 5 µM.

Regarding `COc1ccc(CNc2nc(NCc3ccc(OC)cc3)c3ncn(C4CCNCC4)c3n2)cc1`, the LC50 in the data set on U-937 [2] worked out at 40 µM. For the same compound, halving of growth in the data set with U-937 [1] (GI50) required 6 µM. Further, the IC50 against Tubulin came out at 5 µM.

Compound `COc1ccc(CNc2nc(NCc3ccc(OC)cc3)c3ncn(C4CCCC4)c3n2)cc1` returned a GI50 in the data set with U-937 [1] of 2 µM. At Tubulin, the half-inhibitory concentration (IC50) amounted to 3 µM.

The compound `COc1ccc(CNc2nc(NCc3ccc(OC)cc3)c3[nH]cnc3n2)cc1` displayed a 50% growth inhibitory concentration (GI50) with U-937 [1] of 18 µM. On Tubulin, this compound registered an IC50 of 50 µM.

The compound `COc1ccc(CNc2nc(NCc3ccc(OC)cc3)c3ncn(C4CCC4)c3n2)cc1` yielded a GI50 in the data set on U-937 [1] of 5 µM. The compound also came in with an IC50 on Tubulin of 5 µM.

Take `COc1ccc(CNc2nc(NCc3ccc(OC)cc3)c3ncn(C4CCCCC4)c3n2)cc1`: the GI50 in the data set with U-937 [1] was 0.2 µM. Moreover, the IC50 against Tubulin is 2 µM.

With `COc1ccc(CNc2nc(NCc3ccc(OC)cc3)c3ncn(C(C)C)c3n2)cc1` [MYOSEVERIN], the GI50 in the data set with U-937 [1] was determined as 4 µM. On Tubulin, this compound yielded an IC50 of 8 µM.

In turn, `CCn1cnc2c(NCc3ccc(OC)cc3)nc(NCc3ccc(OC)cc3)nc21` yielded a GI50 with U-937 [1] of 6 µM. Further, the IC50 against Tubulin is 25 µM.
